Screening results from PubChem BioAssay.
A selection: hits, their analogues and other compounds. The true share with any hit is near 2.1%.
beta cell repl: MIN6 beta-cell proliferation induction; MIN6 cells proliferation, ATPlite luminescence, 48 h; cells starved in 0.2% serum; 100% = growth in 10% serum; 0.29% of 330,000 active; proliferation, % at 10 µM; AID 2380;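 active = compounds whose signal lies at least 3.5 SD above the mean of all wells on their plate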;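 note: 0% = DMSO-treated cells in low-serum medium and 100% = 10% serum control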
CRFBP-R2 block: antagonists of CRF-binding protein/CRF-R2 receptor complex. HEK293 CRF-R2/CRF-BP, CRF-induced calcium fluorescence. 0.59% of 350,000 active. inhibition, % at 11.8 µM;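 active = inhibition of the ligand-induced calcium signal above about 50% at the single tested concentration, limit read from the data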
CRFR2-BP ag: CRF-BP/CRF-R2 complex agonism; 0.46% of 350,000 active; HEK293 CRF-R2/CRF-BP, calcium dye fluorescence (FLIPR); percent of saturating CRF peptide response; activation, % at 13.2 µM;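 active = activation of at least 50%, plus an integration ratio under a set limit after plate pattern correction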;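 note: plate controls were neutral control wells without compound for no effect and CRF at EC100 for full effect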
hiPSC survival: increases survival of single human iPS cells; hiPSC single-cell survival, ATPlite luminescence; 100% = ROCK inhibitor wells, 0% = DMSO; survival enhancement, % at 20 µM; 0.044% of 360,000 active; in the data active = survival enhancement above about 18%;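 note: cells exposed to compounds for 16 hours before the ATP read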
UCH37 DUB inh: human UCH37 deubiquitinating enzyme inhibition; Q9Y5K5; purified proteasome/UCH37, Ub-AMC cleavage fluorescence; inhibition, % (concentration not given with the values); 0.33% of 330,000 active;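 active = mean inhibition over replicate wells above about 20%, limit read from the data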;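 note: 0% = compound-free wells with enzyme and 100% = wells lacking proteasome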
Target sequence (Q9Y5K5 whole entry, looked up): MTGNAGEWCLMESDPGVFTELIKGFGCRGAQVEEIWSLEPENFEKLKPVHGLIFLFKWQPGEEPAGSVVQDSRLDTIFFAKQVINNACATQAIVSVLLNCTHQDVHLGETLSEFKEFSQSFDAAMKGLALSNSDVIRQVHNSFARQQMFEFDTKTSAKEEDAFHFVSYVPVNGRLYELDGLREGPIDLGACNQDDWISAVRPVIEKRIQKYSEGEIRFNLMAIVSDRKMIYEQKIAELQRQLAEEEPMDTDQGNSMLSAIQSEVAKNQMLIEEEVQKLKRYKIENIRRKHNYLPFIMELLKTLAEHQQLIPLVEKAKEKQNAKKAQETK
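Reagent: Ub-AMC substrate; assay system: Proteasome-associated human UCH37 deubiquitinase; controls: no-proteasome and no-compound wells; read-out: % inhibition of Ub-AMC cleavage fluorescence; timing: 30 min preincubation with enzyme, 25 min cleavage at room temperature; signal: AMC fluorescence from Ub-AMC cleavage, excitation 355 nm, emission 460 nm; buffer or medium: Tris-HCl pH 7.4 plus ovalbumin, ATP-MgCl2, DTT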
H9c2 protect: modulators protecting cardiomyocytes from myocardial damage | H9c2 cardiomyocytes, H2O2 injury protection, ATPLite, 2 h | protection from H2O2 cell death, % at 20 µM | 0.63% of 360,000 active;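 active = compounds giving at least 50% protection of heart cells from peroxide-induced death in the single-dose screen, raw or plate-pattern-corrected value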;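 note: 0% = DMSO wells with peroxide and 100% = DMSO wells without peroxide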
Numbers without * were called inactive; · = not tested or not shown.

SMILES | beta cell repl | CRFBP-R2 block | CRFR2-BP ag | hiPSC survival | UCH37 DUB inh | H9c2 protect
COc1cccc(OCc2cc(C=NNC(=O)c3ccn[nH]3)ccc2OC)c1 | · | · | · | · | 2 | ·
Cc1ccc(-n2c(Cl)c(Cl)[nH]c(=O)c2=O)cc1 | -2 | 51* | 0 | -2 | 7 | -1
O=C1c2ccccc2NC(c2ccc(-c3cccc([N+](=O)[O-])c3)o2)N1O (stereo not drawn) | -6 | 7 | 1 | 0 | 5 | 56*
CCOC(=O)c1ccc2c(c1)n(CCO)c(C)[n+]2CC | 2 | -9 | 0 | 4 | 4 | 0
COc1ccc(C(=O)/C(C#N)=N/Nc2cccc([N+](=O)[O-])c2)cc1 | · | 57* | 28 | 2 | · | -26
CC(Cc1ccccc1)=NNC(=O)CNC(=O)c1ccc(F)cc1 | · | · | · | · | 1 | ·
CCOC(=O)NN=Cc1ccc(OCCSc2ccc(Cl)cc2)c(OCC)c1 | · | · | · | · | -1 | ·
CC(C)C1OC2(C)OC(=N)C1(C#N)C(C#N)(C#N)C2c1ccccc1 (stereo not drawn) | -2 | -72 | 62* | 0 | -441 | -2
CCOc1cc(S(=O)(=O)n2cc(-c3ccc(F)cc3)c(N)n2)cc(OCC)c1OCC | -1 | 3 | 1 | -1 | 6 | -9
Nc1ccc(O)c2c1C(=O)c1ccccc1C2=O | 0 | 1 | 4 | 0 | · | -3
O=[N+]([O-])c1ccc2c(c1)N([O-])C1(CCCCC1)[N+]2=O | · | -4 | -1 | · | 52* | ·
Nc1c(C(=O)N2CCCCCC2)oc2ccccc12 | -1 | 112* | 0 | 1 | -23 | -4
CC(=O)c1cc(F)c(N2CCCC2)cc1C | 1 | -24 | -2 | -2 | 7 | -22
O=C(NN=Cc1c(F)cccc1Cl)C(=O)N1CCCCCC1 | · | · | · | · | -2 | ·
O=C(NN=Cc1c(Cl)nc2ccccn2c1=O)c1cccnc1 | · | · | · | · | -13 | ·
COCCCNC(=O)C(=O)Nc1cc2c3c(c1)CCN3C(=O)CC2 | 2 | 24 | 0 | 0 | 5 | 6
O=S(=O)(N=C(c1ccccc1)N1CCOCC1)c1ccc(Br)cc1 | · | · | · | · | 1 | ·
COc1cccc(C=NNC(=O)c2c(-c3ccccc3)noc2C)c1OC | · | · | · | · | -26 | ·
O=C(Nc1cc(Br)ccc1O)c1cc(-c2ccc3c(c2)OCO3)on1 | -1 | 70* | -2 | 1 | · | -9
COc1ccc(C=NNc2ccc([N+](=O)[O-])cc2[N+](=O)[O-])c(C(=O)O)c1OC | · | · | · | · | 16 | ·
O=C(NN=Cc1ccco1)c1cccc(NC(=O)c2ccccc2Cl)c1 | · | · | · | · | 5 | ·
O=C(COC(=O)c1c[nH]c(=O)[nH]c1=O)Nc1ccccc1F | -3 | 4 | 0 | 1 | 4 | 4
COc1ccc(C(C)=NNC(=O)c2ccncc2)cc1[N+](=O)[O-] | · | · | · | · | 2 | ·
CC(C)(C)C1COc2ccccc2N1C(=O)c1ccccc1Cl (stereo not drawn) | 2 | -62 | 57* | 0 | 3 | -6
CC(C)Oc1ccc(CNC(=S)Nc2ccccc2)cc1Cl | -4 | 14 | 0 | 0 | 4 | -9
SMILES | beta cell repl | CRFBP-R2 block | CRFR2-BP ag | hiPSC survival | UCH37 DUB inh | H9c2 protect
O=c1c(O)c(-c2ccccc2)oc2ccccc12 | · | -8 | 24 | -3 | · | 17
Cc1ccc(C2C=C(c3ccccc3OC(F)F)Nc3ncnn32)cc1 (stereo not drawn) | -2 | -20 | 29 | 5 | -45 | 4
CC(=O)NC(c1ccco1)c1cc(F)c2cccnc2c1O (stereo not drawn) | -7 | 3 | -2 | 0 | -2 | 50*
O=C(NN=C1CCc2ccccc21)c1ccncc1 | · | · | · | · | -1 | ·
CN(C)C(=O)CN1C(=O)C2CC=C(Cl)CC2C1=O (stereo not drawn) | -1 | 7 | 0 | 1 | 0 | 2
O=c1[nH]c2ccccc2c(O)c1-[n+]1ccccc1 | 2 | 2 | -1 | 0 | 2 | 2
CC(=O)c1cccc(NC(=O)C(C)OC(=O)CCc2nc3ccccc3c(=O)[nH]2)c1 (stereo not drawn) | 1 | -5 | -2 | 3 | 4 | 52*
COC(=O)c1[nH]c2ccccc2c1NC(=O)CNC1CCCCC1 | 3 | -9 | -2 | -1 | -5 | 86*
COc1ccc(C=NNC(=O)c2ccccc2Cl)cc1CSc1nc2ccccc2s1 | · | · | · | · | 5 | ·
N#CC(C#N)=C1C=C2C=C(N3CCOCC3)CCC2CC1 (stereo not drawn) | · | -266 | 248* | 0 | 11 | 10
CN(C)c1ccc(/C=C(/C#N)C(=O)NCc2ccccc2)o1 | -2 | -99 | 108* | 1 | 9 | 13
O=C1c2ccccc2NC(c2ccc(-c3ccc(Br)cc3)o2)N1O (stereo not drawn) | -6 | -9 | 0 | -1 | -12 | 65*
Cc1ccc(OCC(=O)N2CCN(S(=O)(=O)c3ccc(Cl)cc3)CC2)c([N+](=O)[O-])n1 | 0 | -2 | 3 | -1 | 1 | 1
COC(=O)/C=c1/s/c(=C(\C#N)C(=O)NCc2ccco2)n(-c2ccccc2)c1=O | -3 | 78* | 7 | -1 | · | 12
Cc1ccc(S(=O)(=O)N2CCOCC2)cc1C(=O)Nc1nc(-c2ccccn2)cs1 | -4 | -5 | 0 | 0 | 2 | 54*
CCOc1cc(NC(=O)c2ccccn2)c(OCC)cc1NC(=O)c1ccccc1 | 2 | -3 | 0 | 1 | -5 | 3
CC(OC(=O)c1ccc(S(=O)(=O)NCc2ccco2)cc1)C(=O)Nc1ccc(Cl)cn1 (stereo not drawn) | -2 | -218 | 99* | -1 | 2 | -5
O=C(Nc1cccnc1)c1sc(Nc2ccccc2)nc1-c1ccccc1 | 0 | -84 | 6 | -1 | -273 | 65*
COc1ccc(-c2cc(=O)oc3c(O)c(O)ccc23)cc1 | -5 | -4 | 0 | -1 | 4 | 63*
O=C1NC(Cc2c[nH]c3ccccc23)C(=O)N1Cc1cccc2ccccc12 (stereo not drawn) | -4 | 51* | 1 | 0 | -2 | -4
Cc1cc(N2CCN(S(=O)(=O)c3ccc(Cl)cc3)CC2)c2ccccc2n1 | -4 | 62* | 0 | -1 | 6 | -19
CC(C)NC1=C(Cl)C(=O)c2ccccc2C1=O | -5 | -6 | 1 | -3 | 10 | -14
Cc1cnc(C(=O)Nc2nnc(SCc3c(Cl)cccc3Cl)s2)cn1 | -6 | -5 | -2 | -1 | -2 | 54*
CC[n+]1c(/C=C2\Sc3ccccc3N2C)ccc2cccc(C)c21 | · | -167 | 124* | 0 | 24* | -22
COc1ccc(C(C(=O)NC2CCCC2)N(C(=O)c2snc(C(N)=O)c2N)c2cccc(O)c2)cc1 (stereo not drawn) | 0 | -2 | -1 | 0 | -40 | 52*
COc1ccc(OC)c(/C=N/NC(=O)CCc2ccc(O)c(O)c2)c1 | 0 | -21 | 11 | -1 | · | 51*
Cc1cc(C(C2C(=O)CC(C)(C)CC2=O)C2C(=O)CC(C)(C)CC2=O)cc(C)c1OC(F)F | 0 | 27 | 59* | 0 | 3 | -6
Cc1ccc2nc(NCC(=O)O)nc(-c3ccccc3)c2c1 | -3 | 0 | -2 | -2 | -29 | -7
